Test results taken from ChEMBL document CHEMBL3813647, “Discovery of an Orally Active and Liver-Targeted Prodrug of 5-Fluoro-2'-Deoxyuridine for the Treatment of Hepatocellular Carcinoma” (J Med Chem, 2016).

What was measured:
[1] = tested on: Liver; assay: Drug uptake in Sprague-Dawley rat liver S9 fraction treated with (S)-Isopropyl 2-(((R)-(((2R,3S,5R)-5-(5-fluoro-2,4-dioxo-3,4-dihydropyrimidin-1(2H)-yl)-3-hydroxytetrahydrofuran-2-yl)methoxy)((2-methylbenzyl)oxy)phosphoryl)amino)propanoate at 20 ug/mL after 20 mins by HPLC-MS/MS analysis in absence of NADPH; type: ADME; settings: s9, 20 min
Outline: (§1)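 Rat liver S9 (10 mg/mL) incubated with compound at 20 μg/mL. Parent, intermediate A and FdUMP followed over time by HPLC-MS/MS. Negative control run without NADPH.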

[2] = Cytotoxicity against human SMMC7721 cells assessed as reduction in cell viability after 72 hrs by MTT assay; type: functional, cell-based; settings: SMMC-7721, 72 h
Outline: (§2)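 Cells in RPMI-1640 with 10% FBS, seeded at 4 × 10³ per well and attached for 24 h. Compound (DMSO ≤0.5% final) added for 72 h at 37 °C, 5% CO2. Viability read by MTT. IC50 set against 0.5% DMSO-treated cells taken as 100% viable. Mean of two independent experiments, each run in triplicate.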

[3] = tested on: Liver; assay: Drug metabolism in phenobarbital/beta-napthoflavone treated Sprague-Dawley rat liver S9 fraction assessed as prodrug activation at 50 uM preincubated for 5 mins followed by NADPH addition measured up to 60 mins by HPLC-MS/MS analysis; type: ADME, subcellular; settings: s9, 1 h
Outline: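 S9 prepared from livers of Sprague-Dawley rats dosed i.g. with phenobarbital/β-naphthoflavone for 3 days. Incubation: 100 mM KH2PO4 pH 7.4, 5 mg/mL S9, compound at 50 μM, 5 min preincubation at 37 °C, then 2 mM NADPH. Samples at 0–60 min, MeOH extraction, FdUMP (m/z 325→129) measured by HPLC-MS/MS. Triplicate.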

[4] = Half life in rat plasma by HPLC analysis; type: ADME, cell-free
Outline: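 Rat plasma, 37 °C. Compound added from a 2.5 mM stock, sampled at 0–24 h, quenched with MeOH. Analyzed by HPLC-UV at 267 nm (C8 column, MeOH:H2O 68:32). Triplicate samples.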

[5] = Cytotoxicity against human LO2 cells assessed as reduction in cell viability after 72 hrs by MTT assay; type: cell-based; settings: L02, 72 h; outline: as §2
[6] = Half life in dog plasma by HPLC-MS/MS analysis; type: ADME, cell-free, Canis lupus familiaris
Outline: (§3)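 Compound at 1 μg/mL final in dog or human plasma, 37 °C. Sampled at 0–24 h and quenched with ice-cold MeOH containing internal standard. Parent measured by LC-MS/MS in ESI negative mode; t1/2 calculated from percent remaining versus 0 h.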

[7] = Half life in human plasma by HPLC-MS/MS analysis; type: ADME, cell-free; outline: as §3
[8] = tested on: Plasma; assay: Cmax in Sprague-Dawley rat plasma assessed as FDUR formation at 23.62 mg/kg administered through oral gavage measured up to 24 hrs by HPLC-MS/MS analysis; type: ADME, organism-based; design: dose 23.62 mg/kg, route oral; settings: in vivo
Outline: (§4)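 Male Sprague-Dawley rats (220 ± 20 g), single gavage of 0.096 mmol/kg. FDUR was dosed in H2O; the prodrugs were dosed in 20% hydroxypropyl-β-cyclodextrin. n = 3 per time point, sampled at 0.25–24 h. Plasma (EDTA-K2, cardiac puncture) and freeze-clamped liver were homogenized in 20 mM EDTA-K2/70% MeOH. Analytes measured by HPLC-MS/MS in ESI negative mode.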

[9] = tested on: Liver; assay: Cmax in Sprague-Dawley rat liver assessed as 5-FU formation at 23.62 mg/kg administered through oral gavage measured up to 24 hrs by HPLC-MS/MS analysis; type: ADME, organism-based; design: dose 23.62 mg/kg, route oral; settings: in vivo; outline: as §4
[10] = tested on: Plasma; assay: Cmax in Sprague-Dawley rat plasma assessed as 5-FU formation at 23.62 mg/kg administered through oral gavage measured up to 24 hrs by HPLC-MS/MS analysis; type: ADME, organism-based; design: dose 23.62 mg/kg, route oral; settings: in vivo; outline: as §4
[11] = tested on: Liver; assay: AUC (infinity) in Sprague-Dawley rat liver assessed as FdUMP formation at 23.62 mg/kg administered through oral gavage measured up to 24 hrs by HPLC-MS/MS analysis; type: ADME, organism-based; design: dose 23.62 mg/kg, time infinity, route oral; settings: in vivo; outline: as §4
[12] = Ratio of FdUMP AUC (infinity) in Sprague-Dawley rat liver to FDUR AUC (infinity) in Sprague-Dawley rat plasma at 23.62 mg/kg administered through oral gavage; type: ADME, organism-based; settings: in vivo
[13] = tested on: Plasma; assay: AUC (infinity) in Sprague-Dawley rat plasma assessed as 5-FU formation at 23.62 mg/kg administered through oral gavage measured up to 24 hrs by HPLC-MS/MS analysis; type: ADME, organism-based; design: dose 23.62 mg/kg, route oral, time infinity; settings: in vivo; outline: as §4
[14] = tested on: Liver; assay: Cmax in Sprague-Dawley rat liver assessed as FdUMP formation at 23.62 mg/kg administered through oral gavage measured up to 24 hrs by HPLC-MS/MS analysis; type: ADME, organism-based; design: dose 23.62 mg/kg, route oral; settings: in vivo; outline: as §4
[15] = tested on: Liver; assay: AUC (infinity) in Sprague-Dawley rat liver assessed as 5-FU formation at 23.62 mg/kg administered through oral gavage measured up to 24 hrs by HPLC-MS/MS analysis; type: ADME, organism-based; design: dose 23.62 mg/kg, time infinity, route oral; settings: in vivo; outline: as §4
[16] = tested on: Plasma; assay: AUC (infinity) in Sprague-Dawley rat plasma assessed as FDUR formation at 23.62 mg/kg administered through oral gavage measured up to 24 hrs by HPLC-MS/MS analysis; type: ADME, organism-based; design: dose 23.62 mg/kg, time infinity, route oral; settings: in vivo; outline: as §4
[17] = tested on: H22; assay: Antitumor activity against mouse H22 cells implanted in KM mouse assessed as tumor growth inhibition at 60 mg/kg administered daily through oral gavage after 8 days; type: functional; settings: 192 h
Outline: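 Syngeneic H22 hepatoma: 2 × 10⁶ cells injected s.c. in the axilla (0.9% saline) of female KM mice, n = 10 per group. From day 2, daily oral gavage for 8 days. Test agent given in 35% PEG400; sorafenib suspended in 0.5% CMC-Na. Tumor weight taken on day 8; inhibition rate calculated versus the vehicle group.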

[18] = tested on: Mus musculus; assay: Toxicity in KM mouse implanted with mouse H22 cells assessed as body weight level at 60 mg/kg administered daily through oral gavage after 8 days (reference value: 22.1 +/- 0.8g); type: organism-based; settings: in vivo, 192 h
[19] = tested on: Liver; assay: Drug uptake in Sprague-Dawley rat liver S9 fraction treated with (S)-Isopropyl 2-(((R)-(((2R,3S,5R)-5-(5-fluoro-2,4-dioxo 3,4-dihydropyrimidin-1(2H)-yl)-3-hydroxytetrahydrofuran-2-yl)methoxy)((2-methylbenzyl)oxy)phosphoryl)amino)propanoate at 20 ug/mL preincubated for 5 mins followed by NADPH addition measured at 20 mins by HPLC-MS/MS analysis; type: ADME, subcellular; settings: s9, 20 min; outline: as §1

SMILES	IC50 [2] [µM]	Drug metabolism [3] [nmol/min/mg]	half-life [4] [h]	also measured
Cc1ccccc1C(=O)O [TOLUIC ACID]	–	–	–	Drug metabolism [1]: metabolite_detected
O=c1[nH]c(=O)n([C@H]2C[C@H](O)[C@@H](COP(=O)(NCc3ccccc3)OCc3ccc(Cl)cc3)O2)cc1F (stereo partly specified)	133	25.6	> 24	–
O=c1[nH]c(=O)n([C@H]2C[C@H](O)[C@@H](COP(=O)(NCc3ccccc3)OCc3ccccc3Br)O2)cc1F (stereo partly specified)	151	49.6	> 24	–
COc1ccccc1COP(=O)(NCc1ccccc1)OC[C@H]1O[C@@H](n2cc(F)c(=O)[nH]c2=O)C[C@@H]1O (stereo partly specified)	6.8	238.9	3.4	–
Cc1ccccc1COP(=O)(N[C@@H](C)C(=O)OC(C)C)OC[C@H]1O[C@@H](n2cc(F)c(=O)[nH]c2=O)C[C@@H]1O (stereo partly specified)	276	–	< 0.083	IC50 [5]: 333 µM; half-life [6]: > 24 h; half-life [7]: > 24 h
O=c1[nH]c(=O)n([C@H]2C[C@H](O)[C@@H](CO)O2)cc1F [FLOXURIDINE]	–	–	–	Cmax [8]: 180 ng/mL; Cmax [9]: 60 ng/g; Cmax [10]: 169 ng/mL; AUC [11]: < 34 ng·h/g; Ratio AUC [12]: < 0.11; AUC [13]: 209 ng·h/mL; Cmax [14]: 9 ng/g; AUC [15]: 232 ng·h/g; AUC [16]: 308 ng·h/mL
CNC(=O)c1cc(Oc2ccc(NC(=O)Nc3ccc(Cl)c(C(F)(F)F)c3)cc2)ccn1 [SORAFENIB]	–	–	–	inhibition in vivo at 60 mg/kg [17]: 50.8%; Activity [18]: 26.4 g
O=c1[nH]c(=O)n([C@H]2C[C@H](O)[C@@H](COP(=O)(NCc3ccccc3)OCc3ccccc3Cl)O2)cc1F (stereo partly specified)	132	29.2	> 24	–
O=c1[nH]c(=O)n([C@H]2C[C@H](O)[C@@H](COP(=O)(O)O)O2)cc1F [5-FLUORODEOXYURIDYLATE]	–	–	–	Drug uptake [19]: metabolite_detected
O=c1[nH]c(=O)n([C@H]2C[C@H](O)[C@@H](COP(=O)(NCc3ccccc3)OCc3cccc([N+](=O)[O-])c3)O2)cc1F (stereo partly specified)	–	14.9	> 24	–
O=c1[nH]c(=O)n([C@H]2C[C@H](O)[C@@H](COP(=O)(NCc3ccccc3)OCc3ccc(F)cc3)O2)cc1F (stereo partly specified)	150	26.3	> 24	–
Cc1ccccc1CO[P@](=O)(N[C@@H](C)C(=O)O)OC[C@H]1O[C@@H](n2cc(F)c(=O)[nH]c2=O)C[C@@H]1O	–	–	–	Drug uptake [19]: metabolite_detected
